Assay results as given in article PMC3378324 (Febs Letters, 2012).

B1: Alix: ALG-2 (apoptosis-linked gene 2)-interacting protein X, an adapter protein (protein, UniProt Q8WUM4 2-868, looked up)
Programmed cell death …: ATFISVQLKKTSEVDLAKPLVKFIQQTYPSGGEEQAQYCRAAEELSKLRRAAVGRPLDKHEGALETLLRYYDQICSIEPKFPFSENQICLTFTWKDAFDKGSLFGGSVKLALASLGYEKSCVLFNCAALASQIAAEQNLDNDEGLKIAAKHYQFASGAFLHIKETVLSALSREPTVDISPDTVGTLSLIMLAQAQEVFFLKATRDKMKDAIIAKLANQAADYFGDAFKQCQYKDTLPKEVFPVLAAKHCIMQANAEYHQSILAKQQKKFGEEIARLQHAAELIKTVASRYDEYVNVKDFSDKINRALAAAKKDNDFIYHDRVPDLKDLDPIGKATLVKSTPVNVPISQKFTDLFEKMVPVSVQQSLAAYNQRKADLVNRSIAQMREATTLANGVLASLNLPAAIEDVSGDTVPQSILTKSRSVIEQGGIQTVDQLIKELPELLQRNREILDESLRLLDEEEATDNDLRAKFKERWQRTPSNELYKPLRAEGTNFRTVLDKAVQADGQVKECYQSHRDTIVLLCKPEPELNAAIPSANPAKTMQGSEVVNVLKSLLSNLDEVKKEREGLENDLKSVNFDMTSKFLTALAQDGVINEEALSVTELDRVYGGLTTKVQESLKKQEGLLKNIQVSHQEFSKMKQSNNEANLREEVLKNLATAYDNFVELVANLKEGTKFYNELTEILVRFQNKCSDIVFARKTERDELLKDLQQSIAREPSAPSIPTPAYQSSPAGGHAPTPPTPAPRTMPPTKPQPPARPPPPVLPANRAPSATAPSPVGAGTAAPAPSQTPGSAPPPQAQGPPYPTYPGYPGYCQMPMPMGYNPYAYGQYNMPYPPVYHQSPGQAPYPGPQQPSYPFPQPPQQSYYPQQ
B2: ALIXV+PRR: Human Alix recombinant construct (ALIXV+PRR) consisting of residues 362–760 (protein)
chain: SVQQSLAAYNQRKADLVNRSIAQMREATTLANGVLASLNLPAAIEDVSGDTVPQSILTKSRSVIEQGGIQTVDQLIKELPELLQRNREILDESLRLLDEEEATDNDLRAKFKERWQRTPSNELYKPLRAEGTNFRTVLDKAVQADGQVKECYQSHRDTIVLLCKPEPELNAAIPSANPAKTMQGSEVVNVLKSLLSNLDEVKKEREGLENDLKSVNFDMTSKFLTALAQDGVINEEALSVTELDRVYGGLTTKVQESLKKQEGLLKNIQVSHQEFSKMKQSNNEANLREEVLKNLATAYDNFVELVANLKEGTKFYNELTEILVRFQNKCSDIVFARKTERDELLKDLQQSIAREPSAPSIPTPAYQSSPAGGHAPTPPTPAPRTMPPTKPQPPARPPP
modifications: left off: His6-Smt3, N-terminal, state not stated

Columns and labels:
Hck = conditions: ref [12]; cited from earlier work
Hck-SH3-GST = experiment: GST pull-down, SDS-PAGE and Coomassie blue staining; type: binding, human; conditions: in vitro
In short: (§1)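 Partner protein: human Alix fragment ALIX_V+PRR (residues 362–760, V domain plus SH3-binding proline-rich region), expressed with an N-terminal His6-Smt3 tag in E. coli BL21(DE3). Baits were GST-fused SH3 domains (Hck; Fyn wild-type; Fyn RT-loop mutant with Arg96 replaced by Ile). In vitro GST pull-down; bound protein resolved by SDS-PAGE and visualised by Coomassie blue staining.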

Fyn(R96I)-SH3-GST = experiment: as above; type: binding; conditions: in vitro
In short: as §1

[1] = system: Hck-SH3, Fyn(WT)-SH3, and Fyn(R96I)-SH3; experiment: NMR 1H-15N HSQC, comparison across SH3 domains; type: binding; conditions: 1 equivalent of ALIXV+PRR
[2] = SAXS; apo; compared with 190 ± 10 Å; ref [12]; cited from earlier work

Molecule | binding to and activation of Hck (Hck) | GST pull-down binding (Hck-SH3-GST) | GST pull-down binding (Fyn(R96I)-SH3-GST) | involvement of nSrc loop, Hck-SH3 versus Fyn(R96I)-SH3 [1] | maximum diameter (Dm) compared with Fyn(R96I)-SH3-bound ALIXV+PRR [2]
B1 | binds to and activates Hck | – | – | – | –
B2 | – | binding | binding | the nSrc loop seems to be more involved in the Hck-SH3–ALIXV+PRR interaction than in the Fyn(R96I)-SH3–ALIXV+PRR interaction | the same
